From ChEMBL document CHEMBL1131263, “Substituted tetrahydropyrrolo[2,1-b]oxazol-5(6H)-ones and tetrahydropyrrolo[2,1-b]thiazol-5(6H)-ones as hypoglycemic agents” (1998)

How the values were obtained:
[1] = compound was tested in vivo for lower blood glucose levels in diabetic obese ob/ob mice by measuring postprandial blood glucose level on day1 after 2 hours at 15.86 uM/kg oral dose.; format: functional, Mus musculus
In short: (§1)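 Adult male C57BL ob/ob mice, fed, grouped (6/group) and matched for blood glucose on day 0; mice under 150 mg/dL excluded. Oral dosing in the morning on days 1-3, vehicle 0.5% CMC with 0.2% Tween-80. Significance versus vehicle.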

[2] = lowest concentration at which glucose utilized was greater than or equal to 140% of control value tested in a glucose utilization L6 myocyte in vitro assay; format: functional, Rattus norvegicus
In short: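 Differentiated rat L6 myotubes (day 11 or 13 after plating) exposed 20 h to compound in serum-free DMEM with 15 mM glucose and 1% final DMSO. Tested in quadruplicate at 3, 10, 30, 100, 300 µM. Glucose left in the medium read by glucose oxidase. Value is the lowest concentration giving at least 40% more utilization than control.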

[3] = compound was tested in vivo for lower blood glucose levels in diabetic obese ob/ob mice by measuring postprandial blood glucose level on day1 after 4 hours at 15.86 uM/kg oral dose.; format: functional, Mus musculus; in short: as §1

Q: Which Efficacy [1] does the source give for `CC(C)C(N)C(=O)NC(C(=O)O)C(O)[C@H]1CN2C(=O)C[C@@H]2O1` (stereo partly drawn) here?
A: 63%

Q: What about the “Lowest effective concentration for glucose utilization ≥140% of control” value [2] of the same compound?
A: 10 µM

Q: What about the Efficacy [3] of the same compound?
A: 63%
